Publication PMC10443532 (ACS Chemical Biology, 2023)

Molecular target: T1, recombinant mouse Nape-pld (Mus musculus, UniProt Q8BH82)
T1 sequence (Q8BH82 1-396): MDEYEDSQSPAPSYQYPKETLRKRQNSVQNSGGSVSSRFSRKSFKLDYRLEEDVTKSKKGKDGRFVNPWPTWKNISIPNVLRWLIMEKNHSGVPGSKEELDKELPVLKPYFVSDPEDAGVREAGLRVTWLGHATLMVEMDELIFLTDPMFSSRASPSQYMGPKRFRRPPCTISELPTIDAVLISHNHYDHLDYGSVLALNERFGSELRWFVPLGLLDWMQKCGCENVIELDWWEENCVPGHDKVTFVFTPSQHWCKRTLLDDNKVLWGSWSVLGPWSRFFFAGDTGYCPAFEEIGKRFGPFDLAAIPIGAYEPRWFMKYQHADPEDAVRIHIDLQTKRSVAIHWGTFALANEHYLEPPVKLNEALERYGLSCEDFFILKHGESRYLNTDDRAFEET
Experiment: VU534 competition assays with compounds known to bind Nape-pld
Assay type: biochemical
Conditions: for Effect on Nape-pld activity (compound alone): in presence of 0.4% NOG, 100 μM PE, 1 mM DCA
Outline: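 Enzyme (final 0.4 μg, 50 mM Tris, 0.4% N-octylglucoside) was preincubated with vehicle or a competitor for 30 min: dioleoyl-PE 100 μM, deoxycholic acid 1 mM, bithionol 3 μM or LEI-401 30 μM. Alternatively, 15 μM of an analog was used for 5 min. Graded test compound followed for 60 min, then flame-NAPE (0.5 μM) plus N-oleoyl-PE (9.5 μM). The 5-min fluorescence change was normalized to vehicle, 0 μM.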

Structure (SMILES)	Effect on Nape-pld activity (compound alone)	Effect on ability of 5 μM VU534 to activate Nape-pld (graded concentrations of LEI-401 or VU233, flame-NAPE (Figure S5))
C[C@H](CCC(=O)O)[C@H]1CC[C@H]2[C@@H]3CC[C@@H]4C[C@H](O)CC[C@]4(C)[C@H]3C[C@H](O)[C@]12C [DCA, deoxycholic acid]	slight, but nonsignificant trend for inhibition	
CCCCCCCC/C=C\CCCCCCCC(=O)OC[C@H](COP(=O)(O)OCCN)OC(=O)CCCCCCC/C=C\CCCCCCCC [PE, dioleoylphosphatidylethanolamine]	slight, but nonsignificant trend for inhibition	
O=C(NCC1CC1)c1cc(N2CC[C@H](O)C2)nc(N2CCC[C@@H](c3ccccc3)C2)n1 [LEI-401]		reduced the ability of 5 μM VU534 to activate Nape-pld in a concentration-dependent manner
